Assay results from ChEMBL document CHEMBL1125672, “2-acetylpyridine thiosemicarbazones. 13. Derivatives with antifilarial activity” (1991).

Columns and labels:
Acanthocheilonema viteae = assay: anti-filarial Activity was measured against Acanthocheilonema viteae in jirds at 25 mg/kg/day(5 days) dose; format: functional
Summary of the method: (§1)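 Jirds with established B. pahangi or A. viteae infections were given drug once daily for 5 days by subcutaneous injection, at the maximum tolerated dose and, where supply allowed, graded lower doses. Tolerance was first checked in noninfected jirds with a single 200 mg/kg oral or subcutaneous dose, watching 72 h for excessive weight loss or death. Macrofilarial suppression was the read-out.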

Brugia pahangi = assay: anti-filarial Activity was measured against Brugia pahangi in jirds at 12.5 mg/kg/day(5 days) dose; format: functional; summary of the method: as §1
Onchocerca gutturosa [1] = assay: Mean motility score for treated Onchocerca gutturosa involving LLCMK2 feeder cells at a concentration of 1.95*10e-8 M at 4 h; format: functional
Summary of the method: (§2)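 One male O. gutturosa per well over LLCMK2 feeder cells in MEM with 10% heat-inactivated FCS, antibiotics and bicarbonate, 5% CO2; compound introduced in DMSO (≤0.016%, equal DMSO in controls). Motility scored 0 (immotile) to 10 (maximal control activity) every 30 min to 4.5 h, then at 1, 2, 3, 4 and 7 days.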

Onchocerca volvulus [2] = assay: Colorimetric quantification of male Onchocerca volvulus viability, expressed as % inhibition of formazan formation at 5*10e-6 M conc. by using tetrazolium Dye MTT assay; format: functional
Summary of the method: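 Male O. volvulus dissected from human nodules within 24 h (kept in medium on ice), cultured without feeder cells in medium with 10% serum; drug from DMSO stock. MTT after 96 h: single worm, 0.5 mg/mL MTT, 30 min at 36.5 °C, formazan dissolved in DMSO 1 h at room temperature, absorbance 490 nm against DMSO blank.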

Onchocerca gutturosa [3] = assay: Colorimetric quantification of male Onchocerca gutturosa viability, expressed as % inhibition of formazan formation at 3.05*10e-9 M conc. by using tetrazolium Dye MTT assay; format: functional
Summary of the method: (§3)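 Single intact male O. gutturosa, cultured with LLCMK2 feeder cells in MEM + 10% heat-inactivated FCS (5% CO2), drug added from DMSO (≤0.016% DMSO in controls). MTT read after 168 h: worm in 0.5 mg/mL MTT, 30 min at 36.5 °C, formazan solubilized in DMSO 1 h at room temperature, absorbance 490 nm vs DMSO blank.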

Onchocerca gutturosa [4] = assay: Colorimetric quantification of male Onchocerca gutturosa viability, expressed as % inhibition of formazan formation at 3.1*10e-6 M conc. by using tetrazolium Dye MTT assay; format: functional; summary of the method: as §3
Onchocerca gutturosa [5] = assay: Mean motility score for treated Onchocerca gutturosa involving LLCMK2 feeder cells at a concentration of 4.88*10e-8M at 4.5 h; format: functional
Summary of the method: (§4)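 Single male O. gutturosa worms (obtained following abattoir slaughter) per well in Eagle's MEM with 10% heat-inactivated fetal calf serum, penicillin, streptomycin, amphotericin B and bicarbonate, over LLCMK2 feeder cells, 5% CO2 in air. Drug dissolved in DMSO; controls received matched DMSO ≤0.016%. Motility scored 0 (immotile) to 10 (maximum control activity) every 30 min to 4.5 h, then days 1, 2, 3, 4, 7.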

Onchocerca gutturosa [6] = assay: Mean motility score for treated Onchocerca gutturosa involving LLCMK2 feeder cells at a concentration of 4.88*10e-8M at 72 h; format: functional; summary of the method: as §4
Onchocerca gutturosa [7] = assay: Mean motility score for treated Onchocerca gutturosa involving LLCMK2 feeder cells at a concentration of 5*10e-5 M at 0.5 h; format: functional; summary of the method: as §4
Onchocerca gutturosa [8] = assay: Mean motility score for treated Onchocerca gutturosa involving LLCMK2 feeder cells at a concentration of 5*10e-5 M at 3 h; format: functional; summary of the method: as §4
Onchocerca gutturosa [9] = assay: Mean motility score for treated Onchocerca gutturosa involving LLCMK2 feeder cells at a concentration of 5*10e-5 M at 48 h; format: functional
Summary of the method: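 Single male O. gutturosa worms per well in Eagle's MEM with 10% heat-inactivated fetal calf serum, antibiotics and bicarbonate, over LLCMK2 feeder cells, 5% CO2 in air. Test chemical dissolved in DMSO and diluted into medium; control wells got matched DMSO not exceeding 0.016%. Motility scored 0 (immotile) to 10 (maximum control motility) every 30 min for 4.5 h, then at 1, 2, 3, 4 and 7 days.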

Onchocerca gutturosa [10] = assay: Mean motility score for treated Onchocerca gutturosa involving LLCMK2 feeder cells at a concentration of 1.95*10e-8 M at 3 h; format: functional; details: in the assay text read “1.95*10e-7 M” for “1.95*10e-8 M”; summary of the method: as §2
Onchocerca gutturosa [11] = assay: Mean motility score for treated Onchocerca gutturosa involving LLCMK2 feeder cells at a concentration of 3.1*10e-6 M at 48 h; format: functional; summary of the method: as §4
Onchocerca gutturosa [12] = assay: Mean motility score for treated Onchocerca gutturosa involving LLCMK2 feeder cells at a concentration of 3.05*10e-9 M at 3 h; format: functional; summary of the method: as §4
Onchocerca gutturosa [13] = assay: Mean motility score for treated Onchocerca gutturosa involving LLCMK2 feeder cells at a concentration of 3.05*10e-9 M at 48 h; format: functional; summary of the method: as §4
Onchocerca gutturosa [14] = assay: Mean motility score for treated Onchocerca gutturosa involving LLCMK2 feeder cells at a concentration of 3.1*10e-6 M at 1 h; format: functional; summary of the method: as §4
Onchocerca gutturosa [15] = assay: Mean motility score for treated Onchocerca gutturosa involving LLCMK2 feeder cells at a concentration of 3.1*10e-6 M at 24 h; format: functional; summary of the method: as §4
Onchocerca gutturosa [16] = assay: Mean motility score for treated Onchocerca gutturosa involving LLCMK2 feeder cells at a concentration of 1.95*10e-8 M at 0.5 h; format: functional; summary of the method: as §2
Onchocerca gutturosa [17] = assay: Mean motility score for treated Onchocerca gutturosa involving LLCMK2 feeder cells at a concentration of 3.05*10e-9 M at 4.5 h; format: functional; summary of the method: as §4
Onchocerca volvulus [18] = assay: Mean motility score for treated Onchocerca volvulus excluding LLCMK2 feeder cells at a concentration of 5*10e-5 M at 2 h
Onchocerca volvulus [19] = assay: Mean motility score for treated Onchocerca volvulus excluding LLCMK2 feeder cells at a concentration of 5*10e-5 M at 72 h
Onchocerca volvulus [20] = assay: Mean motility score for treated Onchocerca volvulus excluding LLCMK2 feeder cells at a concentration of 5*10e-5 M at 96 h
Onchocerca volvulus [21] = assay: Mean motility score for treated Onchocerca volvulus excluding LLCMK2 feeder cells at a concentration of 5*10e-5 M at 1.5 h
Onchocerca volvulus [22] = assay: Mean motility score for treated Onchocerca volvulus excluding LLCMK2 feeder cells at a concentration of 3.1*10e-6 M at 1 h
Onchocerca volvulus [23] = assay: Mean motility score for treated Onchocerca volvulus excluding LLCMK2 feeder cells at a concentration of 3.1*10e-6 M at 1.5 h
Onchocerca gutturosa [24] = assay: Mean motility score for treated Onchocerca gutturosa involving LLCMK2 feeder cells at a concentration of 5*10e-5 M at 168 h(O = IMMOTILE); format: functional; summary of the method: as §4
Onchocerca gutturosa [25] = assay: Mean motility score for treated Onchocerca gutturosa involving LLCMK2 feeder cells at a concentration of 1.21*10e-8M at 168 h; format: functional; summary of the method: as §2
Onchocerca gutturosa [26] = assay: Mean motility score for treated Onchocerca gutturosa involving LLCMK2 feeder cells at a concentration of 3.05*10e-9 M at 1 h; format: functional; summary of the method: as §2

Structure (SMILES) | Suppression (Acanthocheilonema viteae) | Suppression (Brugia pahangi) | Motility (Onchocerca gutturosa [7]) | Motility (Onchocerca gutturosa [8]) | Motility (Onchocerca gutturosa [9]) | Motility (Onchocerca gutturosa [12]) | Motility (Onchocerca gutturosa [13]) | Motility (Onchocerca gutturosa [17]) | Motility (Onchocerca volvulus [18]) | Motility (Onchocerca volvulus [19]) | Motility (Onchocerca volvulus [20]) | Motility (Onchocerca volvulus [21]) | Motility (Onchocerca volvulus [22]) | Motility (Onchocerca volvulus [23]) | other results
C/C(=N\NC(=S)N1CCCCCC1)c1ccccn1 | 100% | 100% | 6 | 2.2 | 0 | 8.8 | 6.8 | 9.5 | 8 | 1 | 0.3 | 8 | 6.6 | 6.4 | Motility (Onchocerca gutturosa [1]): 10; Inhibition (Onchocerca volvulus [2]): 58.2%; Inhibition (Onchocerca gutturosa [3]): 19.5%; Inhibition (Onchocerca gutturosa [4]): 90.2%; Motility (Onchocerca gutturosa [5]): 9.8; Motility (Onchocerca gutturosa [6]): 3.5; Motility (Onchocerca gutturosa [10]): 10; Motility (Onchocerca gutturosa [11]): 2.8; Motility (Onchocerca gutturosa [14]): 9.8; Motility (Onchocerca gutturosa [15]): 4; Motility (Onchocerca gutturosa [16]): 8.8
C/C(=N\NC(S)=Nc1ccccc1N)c1ccccn1 | 94% | 16% | 10 | 9.3 | 8.3 | 7.5 | 6.3 | 7.5 | 6 | 2.4 | 0.6 | 4.4 | 5 | 4.4 | Motility (Onchocerca gutturosa [24]): 0; Motility (Onchocerca gutturosa [25]): 1; Motility (Onchocerca gutturosa [26]): 8.8
